Reference: paper PMC10150721 (Journal of Medicinal Chemistry, 2023)

Columns and labels:
[1] = system: class-IIa HDAC; format: cell-based; settings: HT-29 cells
In short: (§1)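 HT-29 cells were grown in DMEM with 10% FBS at 37 °C and 5% CO2, then trypsinised and washed into RPMI without phenol red containing 0.1% FBS. They were seeded at 200 000 cells/well overnight. Substrate was 100 μM Boc-Lys-TFA for class-IIa or 200 μM Boc-Lys-Ac for class-I/IIb, incubated 3 h at 37 °C. Trypsin developer with tween 80 then lysed the cells over 1 h; fluorescence read at ex 360/em 460 nm.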

[2] = system: class-I/IIb HDAC; format: cell-based; settings: HT-29 cells
In short: as §1

[3] = screened at 1.0 and 10.0 µM side-by-side with SAHA and NT160

O=C(O)c1ccc(-c2noc(C(F)(F)F)n2)cc1 [compound 1, 4-(5-(trifluoromethyl)-1,2,4-oxadiazol-3-yl)benzoic acid]
Inhibition of class-IIa HDAC activity [1, 3]: ~10% | IC50 ([1]; read-out: IC50, class-IIa HDAC): > 10 µM | Inhibition of class-I, class-IIb HDAC activities [2, 3]: ~10% | IC50 ([2]; read-out: IC50, class-I/IIb HDAC): > 10 µM
